An excerpt weighted towards active compounds, which were near 4.5% of everything screened.
PHOSPHO1 inh – PHOSPHO1 (human) inhibition; inhibition, % at 13.3 µM; recombinant PHOSPHO1, absorbance phosphatase assay; AID 1565; 290,000 tested, 1.1% active; in the data active = inhibition above about 60%
Target sequence (Q8TCT1 whole entry, looked up): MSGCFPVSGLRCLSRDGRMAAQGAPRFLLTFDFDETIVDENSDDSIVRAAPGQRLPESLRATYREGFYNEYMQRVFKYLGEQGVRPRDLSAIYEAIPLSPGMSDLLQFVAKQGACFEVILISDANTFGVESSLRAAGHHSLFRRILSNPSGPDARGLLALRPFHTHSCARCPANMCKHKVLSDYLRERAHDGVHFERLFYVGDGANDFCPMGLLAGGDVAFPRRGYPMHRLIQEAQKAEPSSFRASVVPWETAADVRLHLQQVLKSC
MrgX1 agonist – human MrgX1 receptor agonism, primary screen | B-score at 10 µM | Q96LB2 | MrgX1-HEK293 cells, Fluo-4 calcium fluorescence, agonist mode; hits give high values | 310,000 tested, 0.44% active;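 active = calcium response B-score plate-corrected fluorescence ratio at least 3 library SD, with starting fluorescence B-score inside 5 SD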
Target sequence (Q96LB2 whole entry, looked up): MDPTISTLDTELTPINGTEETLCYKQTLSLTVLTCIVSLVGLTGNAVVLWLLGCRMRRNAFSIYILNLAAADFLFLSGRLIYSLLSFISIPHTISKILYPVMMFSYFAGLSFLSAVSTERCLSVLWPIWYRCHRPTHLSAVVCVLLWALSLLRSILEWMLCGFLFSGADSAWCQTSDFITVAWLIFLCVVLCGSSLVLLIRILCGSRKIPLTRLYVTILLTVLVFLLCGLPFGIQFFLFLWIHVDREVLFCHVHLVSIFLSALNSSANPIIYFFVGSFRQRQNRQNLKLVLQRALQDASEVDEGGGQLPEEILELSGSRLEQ
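Material: MrgX1-expressing HEK293 cells; input: 15,000 cells per well; doses: test compound given as first of three sequential additions; schedule: overnight plating before 1 h dye loading; technique: Fluo-4 NW calcium-flux fluorescence, kinetic read; evaluation: baseline-normalised fluorescence change ratio, B-scored; control set: plate-wise positive and negative controls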
RGS4 act – potentiators or activators of RGS4. HEK293 M3R/inducible RGS4, carbachol calcium flux Fluo4; hits give low values. B-score at 10 µM. 310,000 tested, 0.92% active. AID 463111;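 active = B-score of the integrated calcium signal more than 4 SD below the library mean, with starting fluorescence not abnormally high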;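 also: negative B-score means reduced calcium response which marks RGS4 activation or potentiation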
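Assay system: Inducible-RGS4 HEK293 cells carrying M3 receptor | Schedule: Compound preincubation 20 min at room temperature before agonist | Signal: Kinetic calcium fluorescence imaging with Fluo4-AM dye, 2 µM | Read-out basis: B score from integrated fluorescence ratio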
MrgX1 PAM – human MrgX1 positive allosteric modulation, primary screen; B-score at 10 µM; AID 588675; Q96LB2; MrgX1-HEK293, Fluo-4 calcium flux, FDSS; hits give high values; 310,000 tested, 0.63% active;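 active = plate-corrected calcium response at least 3 library SD above typical, normal starting fluorescence, not activating the receptor alone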;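 also: compound read alongside a low EC10 to EC30 dose of BAM8-22 agonist; peak minus trough fluorescence over baseline measured at the second addition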
RGS4 inh – human RGS4 inhibition. AID 463165. P49798. 310,000 tested, 0.45% active. B-score at 10 µM. HEK293 M3R/RGS4 inducible, Fluo-4 calcium flux; hits give high values; triggered by carbachol at its EC20;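 active = B-score, a plate-corrected calcium signal, over three deviations above library mean, with baseline fluorescence within five deviations of library mean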;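 also: RGS4 expression induced by doxycycline in cells with stable M3 receptor; B-score is computed from the integrated fluorescence ratio over baseline after carbachol; higher B-score means a larger calcium signal and so more RGS4 inhibition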
Target sequence (P49798 whole entry, looked up): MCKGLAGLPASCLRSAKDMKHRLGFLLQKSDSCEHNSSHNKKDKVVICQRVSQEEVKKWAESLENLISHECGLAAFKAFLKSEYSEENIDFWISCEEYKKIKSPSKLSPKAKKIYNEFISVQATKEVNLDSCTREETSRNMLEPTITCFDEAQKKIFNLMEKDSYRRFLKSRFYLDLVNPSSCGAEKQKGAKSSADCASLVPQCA
MrgX1 antagonist – antagonists of human MrgX1 receptor; Q96LB2; MRGX1-HEK293 calcium flux, Fluo-4, BAM8-22 antagonism; hits give low values; B-score at 10 µM; 310,000 tested, 1.3% active;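 active = calcium-response B-score plate-corrected more than 3 library SD below zero, starting fluorescence within 5 deviations, no agonist response on first addition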;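 also: peak minus trough fluorescence over baseline after final BAM8-22 challenge near maximal dose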
MrgX1 ant reconf – reconfirmed antagonist of human MrgX1 receptor signaling. shares compounds with MrgX1 antagonist. MrgX1-HEK293, BAM8-22 calcium flux, Fluo-4; hits give low values. remaining BAM8-22 calcium response % of control (hits give low values), % at 10 µM. 2,300 tested, 19% active;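 active = remaining agonist calcium response no higher than 100% minus 3 SD of agonist-only control wells, with starting fluorescence near control levels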;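 also: agonist BAM8-22 given at a near maximal EC90 to ECmax level; peak minus minimum fluorescence divided by baseline after agonist addition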
HEK293 Ca flux – MrgX1 antagonist counter-screen hit in parental HEK293 cells; AID 624111; Fluo-4 calcium fluorescence, FDSS; 4,000 tested, 2% active; shares compounds with MrgX1 antagonist; fluorescence ratio F(max-min)/F0 at 10 µM;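 active = duplicate-averaged calcium fluorescence ratio at least three times the standard deviation of buffer wells, a nonspecific response in parental cells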
HEK293 Ca counter – activity in parental HEK293 cells without MrgX1. parental HEK293 calcium flux, Fluo-4 fluorescence ratio; hits give high values. shares compounds with MrgX1 antagonist. fluorescence ratio F(max-min)/F0 at 10 µM. 4,000 tested, 0.4% active. AID 624114;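 active = calcium fluorescence ratio, averaged over duplicates, at least 3 SD of the buffer-well ratio, meaning a nonspecific response in receptor-free cells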;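 also: untransfected parental HEK293 lacking MrgX1 used as counterscreen for MrgX1 allosteric activators; fluorescence change taken during the second addition on a kinetic imager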
HEK293 Ca cntr2 – counter-screen for MrgX1 activators: effect in parental HEK293 cells. shares compounds with MrgX1 antagonist. Fluo-4 calcium fluorescence (FDSS); hits give high values. fluorescence ratio F(max-min)/F0 at 10 µM. 4,000 tested, 8.7% active. AID 624115;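 active = calcium fluorescence ratio at least three times the spread of buffer wells, meaning a non-specific response in parental cells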
Each line names hits and unclear results; the compound was inactive in the other large screens (follow-up assays come after a bar, where shown).

COc1ccc(CCNC(=O)c2ccc3nc(N4CCCCC4)sc3c2)cc1OC	none
c1ccc(Oc2cc(-n3cncn3)ncn2)cc1	none
COc1ccccc1NC(=O)c1ccc(-n2cncn2)nc1	MrgX1 antagonist -5.2 | MrgX1 ant reconf 78% | HEK293 Ca flux inactive | HEK293 Ca counter inactive | HEK293 Ca cntr2 inactive
COc1ccc(-c2nnc(N(C)C(=O)c3ccco3)s2)cc1OC	MrgX1 antagonist -7.46 | MrgX1 ant reconf inactive | HEK293 Ca flux inactive | HEK293 Ca counter inactive | HEK293 Ca cntr2 inactive
CCC(C(=O)NC(C)(C)C)N(Cc1ccco1)C(=O)CNS(=O)(=O)c1ccc(OC)cc1 (stereo not drawn)	none
O=C1OCCC1Sc1nc2ccccc2c(=O)n1Cc1ccccc1 (stereo not drawn)	MrgX1 antagonist -6.1 | MrgX1 ant reconf inactive | HEK293 Ca flux inactive | HEK293 Ca counter inactive | HEK293 Ca cntr2 inactive
Cc1cccc(C)c1NC(=O)C1NC(=O)CC1c1ccccc1 (stereo not drawn)	MrgX1 antagonist -9.5 | MrgX1 ant reconf inactive | HEK293 Ca flux inactive | HEK293 Ca counter inactive | HEK293 Ca cntr2 inactive
CCCNC(=O)c1nc(C)n(-c2cc(Cl)ccc2Cl)n1	MrgX1 antagonist -8.2 | MrgX1 ant reconf 81% | HEK293 Ca flux inactive | HEK293 Ca counter inactive | HEK293 Ca cntr2 inactive
Cc1cc(-c2ccccc2)[nH]c(=O)c1S(=O)(=O)c1ccc(Cl)cc1	MrgX1 antagonist -8.96 | MrgX1 ant reconf inactive | HEK293 Ca flux inactive | HEK293 Ca counter inactive | HEK293 Ca cntr2 inactive
COc1ccc(N=C2SCC(=O)N2CCc2ccc(OC)c(OC)c2)cc1	none
COc1ccc(N=Cc2oc3ccc4ccccc4c3c2O)cc1	MrgX1 antagonist -5.08 | MrgX1 ant reconf 51.2% | HEK293 Ca flux inactive | HEK293 Ca counter inactive | HEK293 Ca cntr2 inactive
N#C/C(=C\Nc1ccc2cn[nH]c2c1)c1nc(-c2ccccc2)cs1	none (no result: MrgX1 agonist, MrgX1 PAM, MrgX1 antagonist)
NC(=O)c1cc2c3ccccc3ccn2c1-c1ccccc1	MrgX1 antagonist -5.7 | MrgX1 ant reconf inactive | HEK293 Ca flux inactive | HEK293 Ca counter inactive | HEK293 Ca cntr2 inactive
Nc1nonc1-c1noc(CCCN2C(=O)c3ccccc3C2=O)n1	MrgX1 antagonist -6.6 | MrgX1 ant reconf inactive | HEK293 Ca flux inactive | HEK293 Ca counter inactive | HEK293 Ca cntr2 inactive
CCOC(=O)C1(CC2CCCCO2)CCN(C(=O)NCc2ccccc2)CC1 (stereo not drawn)	none
O=C(Cn1cc2c(n1)CCCCC2)N1CCc2ccccc2C1	none
O=C(Cc1ccc(Cl)cc1)Nc1ccc(N2CCCC2)cc1	MrgX1 antagonist -5.3 (no result: RGS4 act, RGS4 inh) | MrgX1 ant reconf inactive | HEK293 Ca flux inactive | HEK293 Ca counter inactive | HEK293 Ca cntr2 inactive
CC(C)CCn1c(N2CCc3ccccc3C2)nc2c1c(=O)[nH]c(=O)n2C	MrgX1 antagonist -5 | MrgX1 ant reconf inactive | HEK293 Ca flux inactive | HEK293 Ca counter inactive | HEK293 Ca cntr2 inactive
O=C(CSc1nc(-c2ccc(F)cc2)cs1)N1CCOCC1	MrgX1 antagonist -9.2 | MrgX1 ant reconf inactive | HEK293 Ca flux inactive | HEK293 Ca counter inactive | HEK293 Ca cntr2 inactive
C[C@@H]1CC2OC(=O)[C@@]3(C)C(=O)CC[C@@](C)(C23)[C@@]1(O)CCc1ccoc1 (stereo partly drawn)	none
O=C(c1ccc([N+](=O)[O-])s1)N1CCc2ccccc21	none
c1ccc(CN2CCN(c3cnc4ccccc4n3)CC2)cc1	MrgX1 antagonist -8.8 | MrgX1 ant reconf inactive | HEK293 Ca flux inactive | HEK293 Ca counter inactive | HEK293 Ca cntr2 inactive
O=C(CSc1nc(=O)n2ccccc2n1)NC1CCCCC1	none (no result: PHOSPHO1 inh)
Cc1nn(-c2ccccc2)c(=S)n1-c1ccccc1	none
CCOc1ccc(CCNC(=O)CCC(=O)N2CCOc3ccccc32)cc1OCC	none
Cc1cc(C)c2[nH]c(C(=O)Nc3ccc(F)cc3Br)cc2c1	none
CC(c1ccccc1)C1C(C#N)=C(N)OC2=C1C(=O)CC(C)(C)C2 (stereo not drawn)	none
CC(/C=C1\SC(=S)N(NS(=O)(=O)c2ccc(C)cc2)C1=O)=C\c1ccccc1	RGS4 act -7.3, MrgX1 antagonist -14 | MrgX1 ant reconf inactive | HEK293 Ca flux inactive | HEK293 Ca counter inactive | HEK293 Ca cntr2 47
OCCC1CN(C/C=C/c2ccco2)CCN1Cc1ccccc1 (stereo not drawn)	MrgX1 antagonist -5.2 | MrgX1 ant reconf inactive | HEK293 Ca flux inactive | HEK293 Ca counter inactive | HEK293 Ca cntr2 inactive
COc1ccc(-c2cc(C(F)(F)F)n3ncc(C(=O)N4CCCCC4c4cccnc4)c3n2)cc1 (stereo not drawn)	MrgX1 antagonist -5.79 | MrgX1 ant reconf inactive | HEK293 Ca flux inactive | HEK293 Ca counter inactive | HEK293 Ca cntr2 inactive
O=C(O)CCC(=O)NN1C(=O)c2ccccc2NC1c1ccco1 (stereo not drawn)	none
Cc1ccc2nc(C(C)O)[nH]c2c1 (stereo not drawn)	MrgX1 antagonist -7.07 | MrgX1 ant reconf 64.2% | HEK293 Ca flux inactive | HEK293 Ca counter inactive | HEK293 Ca cntr2 inactive
CCN(C(=O)COc1ncnc2scc(-c3ccc(F)cc3)c12)C1CCS(=O)(=O)C1 (stereo not drawn)	none
COc1ccc(N/C(=C(/C(Cl)=C(Cl)Cl)[N+](=O)[O-])n2nnc3ccccc32)cc1	none
CC(=O)Nc1ccc(OS(=O)(=O)c2cc(Cl)ccc2C)cc1	none
CC(C)(C)N(Cc1ccccc1)C(=O)COC(=O)CSc1ccc([N+](=O)[O-])cc1	MrgX1 antagonist -9.9 (no result: PHOSPHO1 inh) | MrgX1 ant reconf inactive | HEK293 Ca flux inactive | HEK293 Ca counter inactive | HEK293 Ca cntr2 inactive
CC(C)CC(c1nnnn1CC1CCCO1)N1CCN(Cc2ccc3c(c2)OCO3)CC1 (stereo not drawn)	MrgX1 antagonist -5 | MrgX1 ant reconf inactive | HEK293 Ca flux inactive | HEK293 Ca counter inactive | HEK293 Ca cntr2 inactive
O=C(NCCCn1ccnc1)c1cccc(S(=O)(=O)Nc2ccc(Br)cc2)c1	MrgX1 antagonist -4.5 (no result: PHOSPHO1 inh) | MrgX1 ant reconf inactive | HEK293 Ca flux inactive | HEK293 Ca counter inactive | HEK293 Ca cntr2 inactive

Assay outcomes as filed in PubChem.
